Assay results as given in the EternaBench riboswitch data.

Test system: MS2 coat protein
Assay: apparent Kd, MS2 coat protein; higher = weaker binding; RNA-MaP array; FMN 200 µM where present
Outline: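 Two titrations, one without ligand and one with constant ligand, were run with SNAP-549-labelled MS2 coat protein from 0.7 or 1.5 nM, doubling to 3 µM. The targets were designs transcribed by stalled E. coli RNA polymerase on Illumina sequencing-chip clusters, in 100 mM Tris-HCl pH 7.5, 80 mM KCl, 4 mM MgCl2, BSA, DTT, yeast tRNA and Tween-20. The apparent Kd is the median of filtered per-cluster binding-curve fits, with green signal normalised to red-channel RNA signal and control-cluster median Fmax.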

[1] = designed as: OFF switch for flavin mononucleotide, no ligand
[2] = ligand present: flavin mononucleotide, designed as: OFF switch for flavin mononucleotide
[3] = designed as: ON switch for flavin mononucleotide, no ligand
[4] = ligand present: flavin mononucleotide, designed as: ON switch for flavin mononucleotide

| Sequence | apparent Kd [1] [nM] | apparent Kd [2] [nM] | apparent Kd [3] [nM] | apparent Kd [4] [nM] |
| --- | --- | --- | --- | --- |
| UUUUAACAUGAGGAUCACCCAUGUGAGGAUAUCGAAAUUUAUAUUAAUAUUAUUAAUACGAGAAGGCACAUUUU | 36.9 | 61.8 | – | – |
| GCGAAGAACGAGAAGGCCACAACAUGAGGAUCACCCAUGUCGUGGAGUAUUGGAGGAUAUCGUUAGGCGUCUCAUGAGGACAUA | 5.92 | 5.66 | – | – |
| CAGAGUUGGUAAGGAUAUCCCACAUUAUUCUGACCCGUGCAAGCUACAUGAGGAUCACCCAUGUGGGAGAAGGUGCGUUAAAGA | 39 | 35 | – | – |
| GGAUAGGACAGAGGAUAUACGUGCUAGAGAUACUAGCAAAUAAUCCUUACAUGAGGAUCACCCAUGUAGAAGGCUGUCCUAUCG | 20.2 | 48 | – | – |
| GGUACUCAAAGAGUACCAAUACGAACAUGAGGAUCACCCAUGUAGGAUAUGCUACUCAAAGAGUAGCAGAAGGAUAUGUGUCUA | 16.5 | 17.5 | – | – |
| AAAAAAAAAAGACAGGAUAUCCAAAAAAAAACAUGAGGAUCACCCAUGUAAAAAAAAAAAAAAUGGGAGAAGGGUCAAAAAAAAAA | – | – | 63.2 | 32.1 |
| CUGGAUCACGCAGGAUAUUACAUGAGGAUCACCCAUGUCAGAACUGCAAUAUCGUCUCCUCGUUGUGAGAAGGGCGGAAUCAUA | 13.8 | 19.9 | – | – |
| UUAGCAACAUGAGGAUCACCCAUGUAGGAUAUCGCUAUUGUAAUCAUGAAACAUGAUUACAAUAGCGAGAAGGACAUAUGCUAU | 10.1 | 11.7 | – | – |
| AGUGUCAUCGAGAAGGCCUCAACAUGAGGAUCACCCAUGUUGCAAAAUGGGAGGAUAUCGCGCGCAAAACUACGUUUCGUAGCA | – | – | 30.5 | 11.4 |
| UUACUAUUGCAGAAGGCGCAAUAAUAUAUAAAGUGAGGAUAUGCAACAUGAGGAUCACCCAUGUUUCACCCAUAUGAGGAUCAC | 6.93 | 7.32 | – | – |
| GAACUGAAGCUUAGCUUUAGUCGUACAUGAGGAUCACCCAUGUAGGAUAUGGUAGGCAUAGCUUACUAGAAGGAUAGAGUGAUC | 198 | 69.6 | – | – |
| GUCAGCUCGUGAGGAUAUAUAUUAACAUGAGGAUCACCCAUGUAAGAUCAGCUUCGGCAGUUAAUAUAGAAGGCACGAGCUGAC | 168 | 188 | – | – |
| AGAAAUUCAGGAUAUACAUGAGGAUCACCCAUGUUUGGCAGAGGCGCCGAGAUCCCACGUAGAAGGGAAAAGAC | 37.1 | 79.9 | – | – |
| GCGUAUGAGCAGGAUAUCCGACGGGAAUCCAAAGGAGAAGGGCUCACAUGAGGAUCACCCAUGUGGUCCUAAAC | 20.2 | 101 | – | – |
| AUCAGCUCGUCAGGAUAUACAUCACUGCGUCAGCAGUGUGGUAAGAUCACAUGAGGAUCACCCAUGUAGAAGGGACGAGCUGAU | 13.9 | 252 | – | – |
| CUGCGGUCAGGAUAUGCAUGGCGGGACUUGCGUCGUGGCGUGGAGAAGGGACAUGAGGAUCACCCAUGUGGAGA | 67.9 | 42.3 | – | – |
| UCCUACAUGGGAGGAUAUGGGACAUGAGGAUCACCCAUGUGAAAAUUAAAUAUGCCGAGAGGCAACUAGAAGGCCCAUGUAGGU | – | – | 35.8 | 19.2 |
| GCAGCAUAAAUUAUACAUGAGGAUCACCCAUGUUACAUGUGUAAGGAUAUUGAGGUUAUUAUUGGCAAGAAGGUACAAUGCUGC | – | – | 15.2 | 8.57 |
| AUGAGGUCAGGAUAUGCAUGGCGGGACUUGCGUCGUGGCGUGGAGAAGGGACAUGAGGAUCACCCAUGUGGAGC | 56.6 | 64.7 | – | – |
| GGGAGUGGAGGGAAUAACAUGAGGAUCACCCAUGUAUGGGAGAGAAGGCAGGUCGGAGGGCGAUCUGAGGAUAUUUAGACUCCU | – | – | 12.5 | 10.3 |
| GUCAUCACAUGAGGAUAUGCUCGGGUUUCCCGAGCAGAAGGCAUGGCAUACAUGAGGAUCACCCAUGUUGACAUUAAGAUUGUA | – | – | 10.3 | 6.73 |

| Sequence | apparent Kd [1] [nM] | apparent Kd [2] [nM] | apparent Kd [3] [nM] | apparent Kd [4] [nM] |
| --- | --- | --- | --- | --- |
| ACGAUACAUGAGGAUCACCCAUGUUAGGAUAUACGCAUGCAUGCAUGCAUGCAUGCAAGUAGAAGGAACCAUGC | 27.5 | 26.8 | – | – |
| CUGUUCCGUGUAGGAUAUGCAUAUUCUCAUUAUGCAGAAGGACAUGAGGAUCACCCAUGUAUGUUAUUAUCAUAUGUUACAUGU | 37.5 | 321 | – | – |
| GCUCUCGGAGGAUAUGUGCCGAGUGACAUGAGGAUCACCCAUGUAUUUCUCCUGUAAUCUACAGAAGGCCGAGGCG | 161 | 23.9 | – | – |
| UGAUCUUUUGUUAGGAUAUGCUGUUGUUUUCAACAGCAGAAGGGACAUGAGGAUCACCCAUGUCUUGUCAUAAA | 12 | 16.4 | – | – |
| GGUGGACAUGAGGAUCACCCAUGUGAGGAUAUCGGCCGGCUAGUGGCGGCUGGCUUCUCGAGAAGGCGCAUAGU | 47.2 | 62.9 | – | – |
| GGGCUCGGUGUGAGGAUAUUGGGUCUGAAAGGGCUCGAGAAGGCACAUGAGGAUCACCCAUGUAAGCUGGGUCU | 42.7 | 37.3 | – | – |
| UGCGGCGCGGGCCACCGCAGGGCCAGAAGGACAUGAGGAUCACCCAUGUGGCAGGACAGGGCGGUGUAGGAUAUGGCAGGCUGG | 16.7 | 20.8 | – | – |
| UGAGAUCAUGUAGGAUAUGCAUGGCGAAGCUACGCAGAAGGACAUGAGGAUCACCCAUGUUAUAGCUACCCAGUUCGGUGGCAA | 44.4 | 86.7 | – | – |
| GGAUAGGACAGAGGAUAUACGUGCUAGAGAUACUAGCAAAAUUUCCUCACAUGAGGAUCACCCAUGUAGAAGGUUGUCCUAUCG | 5.14 | 11.8 | – | – |
| ACAUGAUAUGUAGGAUAUCACAUUAAUUGUUUUAUAAUUGUAAUUUGGAUUUGAGAAGGACAUUUACAUGAGGAUCACCCAUGU | 15.9 | 12.1 | – | – |
| GCAAAGCCUGACAUGAGGAUCACCCAUGUUAGAUUGUUAUGUCAGGAUAUUGUCUAGAAACUAGACAAGAAGGGAUGCUUUGCA | – | – | 463 | 27.3 |
| GGCGGAGUAGGAUAUACAUGAGGAUCACCCAUGUAACCUGAUGGCGUAGGUCUUCUAUGUAGAAGGGCUACGCC | 17.4 | 16.7 | – | – |
| UCAUUAUAAAUCCAUCAUAACUACAUGAGGAUCACCCAUGUGCAGGAUAUCGAUUAUUUUACUAACGAGAAGGGCAAAUACAGA | 37.5 | 72.4 | – | – |
| GGGCUCGGAGGAUAUACAAUGGGCCCGGGAAACCGGGCCCUACAUGAGGAUCACCCAUGUAGAAGGUCGGGCUC | 16.4 | 24.8 | – | – |
| UUGUUCUGAGGAUAUACAUGAGGAUCACCCAUGUGUUUCUGCUUGGUGUCUUGCGAAUGUAGAAGGCUGUUCUC | 37.5 | 40.2 | – | – |
| ACAGUCACAAUAACUUGUGGGCGUGAGGAUAUAUAUGGCUCGGAGCGGACAUGAGGAUCACCCAUGUAGAAGGCACGAACUAAU | 6.1 | 8.54 | – | – |
| UUAAUUAACAAGAAGGCUAACAUGAGGAUCACCCAUGUUGUACAUGGAUAUAGAGGAUAUUGCUAAUAAUUAUUUAUCAUAAUU | 25.6 | 19 | – | – |
| AAUAACAGAGGAUAUACUAUUUUAUGUAUUUAUUAUUUUGAACAUGAGGAUCACCCAUGUAGAAGGCUGAAUGA | 26.4 | 22 | – | – |
| UCAUUAUAAAUCCAUCAUAACUACAUGAGGAUCACCCAUGUGCAGGAUAUCGAUUAUUUUACUAACGAGAAGGGCAUUUACAGA | 51.1 | 181 | – | – |
| UAAAAGAAAGUAAGGAUAUCUAAAUUGGAAAAGAGAGAGAAGGUACAUGAGGAUCACCCAUGUAGGGUAUCCGG | 52.1 | 72.8 | – | – |
| GCCAGGGAUUCAGGAUAUAUUAGCCGAGGCCGAGUAGAAGGGAAAUCCUGACAUGAGGAUCACCCAUGUCGACCCGCCUUCCUC | – | – | 20.5 | 21.1 |
